From ChEMBL document CHEMBL4428057, “Discovery, Synthesis, and Evaluation of 2,4-Diaminoquinazolines as a Novel Class of Pancreatic β-Cell-Protective Agents against Endoplasmic Reticulum (ER) Stress” (J Med Chem, 2016)
Calls of active or inactive are those of the source.

How the values were obtained:
[1] = target: T1, Eukaryotic translation initiation factor 2-alpha kinase 3 (Rattus norvegicus) (UniProt Q9Z1Z1); test: Inhibition of PERK pathway in rat INS-1 cells assessed as reduction in tunicamycin induced ATF4 mRNA levels at 20 uM after 2 to 24 hrs by qRT-PCR method; assay type: cell-based
T1 sequence (whole entry): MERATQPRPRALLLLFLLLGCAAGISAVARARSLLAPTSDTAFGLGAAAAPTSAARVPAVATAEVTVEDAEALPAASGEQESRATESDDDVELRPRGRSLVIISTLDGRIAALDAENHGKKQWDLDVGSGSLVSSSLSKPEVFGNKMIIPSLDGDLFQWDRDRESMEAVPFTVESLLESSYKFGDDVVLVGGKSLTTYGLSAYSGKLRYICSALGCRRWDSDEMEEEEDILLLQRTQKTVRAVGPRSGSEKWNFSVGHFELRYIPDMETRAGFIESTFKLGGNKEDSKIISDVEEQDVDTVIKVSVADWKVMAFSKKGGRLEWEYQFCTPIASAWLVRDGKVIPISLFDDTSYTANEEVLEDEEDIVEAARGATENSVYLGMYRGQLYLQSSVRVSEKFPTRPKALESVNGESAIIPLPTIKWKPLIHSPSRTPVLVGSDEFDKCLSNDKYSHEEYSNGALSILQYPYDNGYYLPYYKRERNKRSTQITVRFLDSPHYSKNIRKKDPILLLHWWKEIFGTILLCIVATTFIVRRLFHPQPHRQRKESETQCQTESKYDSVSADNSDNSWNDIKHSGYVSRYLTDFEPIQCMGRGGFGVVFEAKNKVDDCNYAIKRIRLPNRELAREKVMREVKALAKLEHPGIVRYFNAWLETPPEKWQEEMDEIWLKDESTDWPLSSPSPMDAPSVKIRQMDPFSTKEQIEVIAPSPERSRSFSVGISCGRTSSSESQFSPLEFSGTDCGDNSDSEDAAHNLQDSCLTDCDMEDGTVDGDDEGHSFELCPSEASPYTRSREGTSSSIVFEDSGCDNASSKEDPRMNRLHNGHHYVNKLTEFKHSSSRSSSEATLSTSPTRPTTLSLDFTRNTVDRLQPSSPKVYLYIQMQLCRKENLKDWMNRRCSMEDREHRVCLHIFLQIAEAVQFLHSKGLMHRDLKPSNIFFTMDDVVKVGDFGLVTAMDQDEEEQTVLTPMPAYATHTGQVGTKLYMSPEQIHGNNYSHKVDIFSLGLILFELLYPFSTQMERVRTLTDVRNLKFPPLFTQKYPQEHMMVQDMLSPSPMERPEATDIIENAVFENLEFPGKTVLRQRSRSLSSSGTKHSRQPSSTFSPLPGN
Outline: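 ATF4 or CHOP mRNA measured by qRT-PCR in INS-1 cells treated with Tm 0.1 µg/mL ± compound 20 µM or DMSO for the indicated times. Expressed as fold-increase over untreated control; means of 3 replicate wells, representative of 3 independent experiments, SD.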

[2] = tested on: INS1; test: Reversal of tunicamycin-induced suppression of MafA mRNA levels in rat INS-1 cells at 20 uM after 24 hrs by qRT-PCR method; assay type: functional, cell-based
Outline: (§1)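 INS-1 cells (4×10^5/well, 6-well plates) given Tm 0.1 µg/mL ± compound 20 µM or DMSO for 24 h. INS1, INS2, PDX1 and MafA mRNA measured by qRT-PCR with rat primers. Means of 3 replicate wells, representative of 3 independent experiments; SD.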

[3] = target: T1, Eukaryotic translation initiation factor 2-alpha kinase 3 (Rattus norvegicus); test: Inhibition of PERK pathway in rat INS-1 cells assessed as reduction in tunicamycin induced ATF4 protein levels at 20 uM after 2 to 24 hrs by Western blot analysis; assay type: cell-based
Outline: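 Western blots of INS-1 cells (8×10^5/60-mm dish) treated with Tm 0.1 µg/mL ± compound 20 µM or DMSO for the indicated times. Lysates with EDTA and phosphatase inhibitors; 20 µg protein on 7% SDS-PAGE, PVDF. Primary antibodies at 1:1000 against ATF4, CHOP, cleaved caspase 3 or PARP; α-tubulin loading control; HRP secondaries. Representative of 3 experiments.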

[4] = target: T2, Cyclic AMP-dependent transcription factor ATF-6 alpha (Rattus norvegicus) (UniProt G3V909); test: Inhibition of ATF6 in rat INS-1 cells assessed as suppression of tunicamycin induced GRP94 mRNA levels at 20 uM after 4 to 24 hrs by qRT-PCR method; assay type: cell-based
T2 sequence (whole entry): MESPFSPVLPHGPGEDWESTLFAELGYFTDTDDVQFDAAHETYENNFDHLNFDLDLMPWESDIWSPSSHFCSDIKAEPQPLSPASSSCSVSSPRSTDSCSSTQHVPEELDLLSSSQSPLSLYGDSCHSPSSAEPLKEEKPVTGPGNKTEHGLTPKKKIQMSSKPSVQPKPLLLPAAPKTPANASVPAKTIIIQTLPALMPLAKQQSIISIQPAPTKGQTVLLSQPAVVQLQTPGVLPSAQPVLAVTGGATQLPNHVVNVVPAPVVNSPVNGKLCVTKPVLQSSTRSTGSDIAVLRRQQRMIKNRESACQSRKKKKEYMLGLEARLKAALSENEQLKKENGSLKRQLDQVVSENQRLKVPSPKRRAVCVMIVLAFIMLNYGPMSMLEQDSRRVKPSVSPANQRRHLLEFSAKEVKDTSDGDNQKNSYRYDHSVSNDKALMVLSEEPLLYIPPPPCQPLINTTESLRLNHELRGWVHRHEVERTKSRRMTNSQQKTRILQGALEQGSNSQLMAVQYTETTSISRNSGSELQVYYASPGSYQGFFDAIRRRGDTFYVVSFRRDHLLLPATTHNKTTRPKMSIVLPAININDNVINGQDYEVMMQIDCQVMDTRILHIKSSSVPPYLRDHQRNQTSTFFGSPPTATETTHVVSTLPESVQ
Outline: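 INS-1 cells seeded at 4×10^5/well in 6-well plates, given Tm 0.1 µg/mL ± compound 20 µM or DMSO for the indicated times. Bip or GRP94 mRNA measured by qRT-PCR, expressed as fold-increase over untreated control. Means of 3 replicate wells, representative of 3 independent experiments.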

[5] = tested on: INS1; test: Reversal of tunicamycin suppressed INS2 mRNA levels in rat INS-1 cells at 20 uM after 24 hrs by qRT-PCR method; assay type: functional, cell-based; outline: as §1

COc1ccc(CNc2nc(N3CCCCC3CO)nc3ccccc23)cc1 (racemic)
active: inhibition [1] | Activity [2] | inhibition [3] | inhibition [4] | Activity [5]
